Measurements taken from ChEMBL document CHEMBL3045365, “Chemical composition and antifungal activity of Salvia macrochlamys and Salvia recognita essential oils” (2006).

Legend:
[1] = system: Colletotrichum gloeosporioides; assay: Antifungal activity against Colletotrichum gloeosporioides assessed as growth inhibition at 4 uL in 2 mM acetone by direct bioautography; assay type: functional
Method in brief: (§1)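 Standards applied at 2 mM in 4 μL acetone onto silica TLC plates and tested by direct bioautography against each Colletotrichum species. Activity read as clear inhibitory zone size (mm), reported as mean ± SEM. Technical-grade fungicides at 2 mM in 2 μL EtOH served as internal standards. Runs repeated multiple times in dose- and non-dose-response formats.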

Colletotrichum fragariae [2] = assay: Antifungal activity against Colletotrichum fragariae assessed as growth inhibition at 4 uL in 2 mM acetone by direct bioautography; assay type: functional; method in brief: as §1
Colletotrichum acutatum [3] = assay: Antifungal activity against Colletotrichum acutatum assessed as growth inhibition at 4 uL in 2 mM acetone by direct bioautography; assay type: functional; method in brief: as §1
[4] = system: Colletotrichum gloeosporioides; assay: Antifungal activity against Colletotrichum gloeosporioides assessed as growth inhibition at 2 uL in 2 mM EtOH by direct bioautography
Colletotrichum acutatum [5] = assay: Antifungal activity against Colletotrichum acutatum assessed as growth inhibition at 2 uL in 2 mM EtOH by direct bioautography
Colletotrichum fragariae [6] = assay: Antifungal activity against Colletotrichum fragariae assessed as growth inhibition at 2 uL in 2 mM EtOH by direct bioautography

Structure (SMILES) | inhibition zone (IZ) [1] [mm] | inhibition zone (IZ) (Colletotrichum fragariae [2]) [mm] | inhibition zone (IZ) (Colletotrichum acutatum [3]) [mm] | inhibition zone (IZ) [4] [mm] | inhibition zone (IZ) (Colletotrichum acutatum [5]) [mm] | inhibition zone (IZ) (Colletotrichum fragariae [6]) [mm]
CC1(C)[C@H]2CC[C@]1(C)[C@H](O)C2 [(-)-BORNEOL] | 0 | 0 | 0 | – | – | –
CC1(C)[C@H]2CC[C@]1(C)C(=O)C2 [(-)-CAMPHOR] | 0 | 0 | 0 | – | – | –
CO/C=C(/C(=O)OC)c1ccccc1Oc1cc(Oc2ccccc2C#N)ncn1 [AZOXYSTROBIN] | – | – | – | 28.33 | 24.33 | 19.33
CCCCNC(=O)n1c(NC(=O)OC)nc2ccccc21 [BENOMYL] | – | – | – | 19.33 | 18 | 18.33
CC1(C)C2CCC1(C)C(O)C2 (stereo not drawn) [BORNEOL] | 0 | 0 | 0 | – | – | –
CC12CCC(CC1=O)C2(C)C (stereo not drawn) [CAMPHOR] | 0 | 0 | 0 | – | – | –
O=C1C2CC=CCC2C(=O)N1SC(Cl)(Cl)Cl (stereo not drawn) [CAPTAN] | – | – | – | 10.33 | 14.67 | 15
Cc1ccc(C(C)C)cc1O [CARVACROL] | 3.5 | 3.4 | 4.5 | – | – | –
Cc1cc(C2CC2)nc(Nc2ccccc2)n1 [CYPRODINIL] | – | – | – | 29.33 | 29.33 | 30.33
CC12CCC(CC1)C(C)(C)O2 [EUCALYPTOL] | 0 | 0 | 0 | – | – | –
Cc1ccc(C(C)C)c(O)c1 [THYMOL] | 0 | 0 | 0 | – | – | –
